Reference: ChEMBL document CHEMBL3112444, “Synthesis and anticancer activity of focused compound libraries from the natural product lead, oroidin” (2014)

System: not listed separately
Assay: Cytotoxicity against human U87 cells assessed as growth inhibition at 25 uM after 72 hrs by MTT assay relative to control
Type: functional, U-87MG ATCC
Conditions: U-87 MG, read-out: GI
Method in brief: (§1)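 Cells in logarithmic growth kept in DMEM with 10% FBS, 10 mM sodium bicarbonate, penicillin 100 IU/mL, glutamine 4 mM, at 37 °C under 5% CO2. Plated in duplicate at 2500–4000 cells/well. Compound (30 mM DMSO stock) added 24 h after plating. MTT read at 540 nm after 72 h exposure.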

SMILES	inhibition of growth at 25 µM [%]
COc1ccc(CNC(=O)c2ccc[nH]2)cc1	< 0
O=C(NCCCCc1ccccc1)c1ccc[nH]1	< 0
O=C(NCCc1ccc2ccccc2c1)c1cc(Br)c(Br)[nH]1	< 0
O=C(NCC(c1ccccc1)c1ccccc1)c1ccc[nH]1	14
O=C(NCCCn1cccn1)c1ccc[nH]1	9
O=C(NCCCn1cccn1)c1cc(Br)c(Br)[nH]1	< 0
Cc1nccn1CCCNC(=O)c1ccc[nH]1	3
Cc1nccn1CCCNC(=O)c1cc(Br)c(Br)[nH]1	< 0
O=C(NCCc1c[nH]cn1)c1ccc[nH]1	6

System: not listed separately
Assay: Cytotoxicity against mouse SMA cells assessed as growth inhibition at 25 uM after 72 hrs by MTT assay relative to control
Type: functional
Conditions: read-out: GI
Method in brief: as §1

SMILES	inhibition of growth at 25 µM [%]
COc1ccc(CNC(=O)c2ccc[nH]2)cc1	< 0
O=C(NCCCCc1ccccc1)c1ccc[nH]1	6
O=C(NCCc1ccc2ccccc2c1)c1cc(Br)c(Br)[nH]1	17
O=C(NCC(c1ccccc1)c1ccccc1)c1ccc[nH]1	15
O=C(NCCCn1cccn1)c1ccc[nH]1	8
O=C(NCCCn1cccn1)c1cc(Br)c(Br)[nH]1	6
Cc1nccn1CCCNC(=O)c1ccc[nH]1	< 0
Cc1nccn1CCCNC(=O)c1cc(Br)c(Br)[nH]1	11
O=C(NCCc1c[nH]cn1)c1ccc[nH]1	0

System: not listed separately
Assay: Cytotoxicity against human MIA cells assessed as growth inhibition at 25 uM after 72 hrs by MTT assay relative to control
Type: functional
Conditions: read-out: GI
Method in brief: as §1

SMILES	inhibition of growth at 25 µM [%]
COc1ccc(CNC(=O)c2ccc[nH]2)cc1	6
O=C(NCCCCc1ccccc1)c1ccc[nH]1	15
O=C(NCCc1ccc2ccccc2c1)c1cc(Br)c(Br)[nH]1	21
O=C(NCC(c1ccccc1)c1ccccc1)c1ccc[nH]1	32
O=C(NCCCn1cccn1)c1ccc[nH]1	19
O=C(NCCCn1cccn1)c1cc(Br)c(Br)[nH]1	3
Cc1nccn1CCCNC(=O)c1ccc[nH]1	4
Cc1nccn1CCCNC(=O)c1cc(Br)c(Br)[nH]1	15
O=C(NCCc1c[nH]cn1)c1ccc[nH]1	7

System: not listed separately
Assay: Cytotoxicity against human SJ-G2 cells assessed as growth inhibition at 25 uM after 72 hrs by MTT assay relative to control
Type: functional
Conditions: SJ-G2, 72 h, read-out: GI
Method in brief: as §1

SMILES	inhibition of growth at 25 µM [%]
COc1ccc(CNC(=O)c2ccc[nH]2)cc1	< 0
O=C(NCCCCc1ccccc1)c1ccc[nH]1	8
O=C(NCCc1ccc2ccccc2c1)c1cc(Br)c(Br)[nH]1	10
O=C(NCC(c1ccccc1)c1ccccc1)c1ccc[nH]1	53
O=C(NCCCn1cccn1)c1ccc[nH]1	< 0
O=C(NCCCn1cccn1)c1cc(Br)c(Br)[nH]1	< 0
Cc1nccn1CCCNC(=O)c1ccc[nH]1	< 0
Cc1nccn1CCCNC(=O)c1cc(Br)c(Br)[nH]1	10
O=C(NCCc1c[nH]cn1)c1ccc[nH]1	< 0

System: not listed separately
Assay: Cytotoxicity against human BE(2)-C cells assessed as growth inhibition at 25 uM after 72 hrs by MTT assay relative to control
Type: functional
Conditions: read-out: GI
Method in brief: as §1

SMILES	inhibition of growth at 25 µM [%]
COc1ccc(CNC(=O)c2ccc[nH]2)cc1	< 0
O=C(NCCCCc1ccccc1)c1ccc[nH]1	< 0
O=C(NCCc1ccc2ccccc2c1)c1cc(Br)c(Br)[nH]1	< 0
O=C(NCC(c1ccccc1)c1ccccc1)c1ccc[nH]1	< 0
O=C(NCCCn1cccn1)c1ccc[nH]1	1
O=C(NCCCn1cccn1)c1cc(Br)c(Br)[nH]1	6
Cc1nccn1CCCNC(=O)c1ccc[nH]1	< 0
Cc1nccn1CCCNC(=O)c1cc(Br)c(Br)[nH]1	20
O=C(NCCc1c[nH]cn1)c1ccc[nH]1	< 0

System: DU-145
Assay: Cytotoxicity against human DU145 cells assessed as growth inhibition at 25 uM after 72 hrs by MTT assay relative to control
Type: functional
Conditions: DU-145, 72 h, read-out: GI
Method in brief: as §1

SMILES	inhibition of growth at 25 µM [%]
COc1ccc(CNC(=O)c2ccc[nH]2)cc1	8
O=C(NCCCCc1ccccc1)c1ccc[nH]1	10
O=C(NCCc1ccc2ccccc2c1)c1cc(Br)c(Br)[nH]1	14
O=C(NCC(c1ccccc1)c1ccccc1)c1ccc[nH]1	8
O=C(NCCCn1cccn1)c1ccc[nH]1	7
O=C(NCCCn1cccn1)c1cc(Br)c(Br)[nH]1	5
Cc1nccn1CCCNC(=O)c1ccc[nH]1	5
Cc1nccn1CCCNC(=O)c1cc(Br)c(Br)[nH]1	28
O=C(NCCc1c[nH]cn1)c1ccc[nH]1	5

System: A-431
Assay: Cytotoxicity against human A431 cells assessed as growth inhibition at 25 uM after 72 hrs by MTT assay relative to control
Type: functional
Conditions: A-431, 72 h, read-out: GI
Method in brief: as §1

SMILES	inhibition of growth at 25 µM [%]
COc1ccc(CNC(=O)c2ccc[nH]2)cc1	< 0
O=C(NCCCCc1ccccc1)c1ccc[nH]1	12
O=C(NCCc1ccc2ccccc2c1)c1cc(Br)c(Br)[nH]1	15
O=C(NCC(c1ccccc1)c1ccccc1)c1ccc[nH]1	30
O=C(NCCCn1cccn1)c1ccc[nH]1	1
O=C(NCCCn1cccn1)c1cc(Br)c(Br)[nH]1	3
Cc1nccn1CCCNC(=O)c1ccc[nH]1	< 0
Cc1nccn1CCCNC(=O)c1cc(Br)c(Br)[nH]1	11
O=C(NCCc1c[nH]cn1)c1ccc[nH]1	3

System: not listed separately
Assay: Cytotoxicity against human H460 cells assessed as growth inhibition at 25 uM after 72 hrs by MTT assay relative to control
Type: functional
Conditions: NCI-H460, 72 h, read-out: GI
Method in brief: as §1

SMILES	inhibition of growth at 25 µM [%]
COc1ccc(CNC(=O)c2ccc[nH]2)cc1	2
O=C(NCCCCc1ccccc1)c1ccc[nH]1	11
O=C(NCCc1ccc2ccccc2c1)c1cc(Br)c(Br)[nH]1	12
O=C(NCC(c1ccccc1)c1ccccc1)c1ccc[nH]1	11
O=C(NCCCn1cccn1)c1ccc[nH]1	14
O=C(NCCCn1cccn1)c1cc(Br)c(Br)[nH]1	14
Cc1nccn1CCCNC(=O)c1ccc[nH]1	3
Cc1nccn1CCCNC(=O)c1cc(Br)c(Br)[nH]1	22
O=C(NCCc1c[nH]cn1)c1ccc[nH]1	0

System: A2780
Assay: Cytotoxicity against human A2780 cells assessed as growth inhibition at 25 uM after 72 hrs by MTT assay relative to control
Type: functional
Conditions: A2780, 72 h, read-out: GI
Method in brief: as §1

SMILES	inhibition of growth at 25 µM [%]
COc1ccc(CNC(=O)c2ccc[nH]2)cc1	6
O=C(NCCCCc1ccccc1)c1ccc[nH]1	13
O=C(NCCc1ccc2ccccc2c1)c1cc(Br)c(Br)[nH]1	52
O=C(NCC(c1ccccc1)c1ccccc1)c1ccc[nH]1	27
O=C(NCCCn1cccn1)c1ccc[nH]1	10
O=C(NCCCn1cccn1)c1cc(Br)c(Br)[nH]1	15
Cc1nccn1CCCNC(=O)c1ccc[nH]1	1
Cc1nccn1CCCNC(=O)c1cc(Br)c(Br)[nH]1	21
O=C(NCCc1c[nH]cn1)c1ccc[nH]1	11

System: MCF7
Assay: Cytotoxicity against human MCF7 cells assessed as growth inhibition at 25 uM after 72 hrs by MTT assay relative to control
Type: functional
Conditions: MCF7, 72 h, read-out: GI
Method in brief: as §1

SMILES	inhibition of growth at 25 µM [%]
COc1ccc(CNC(=O)c2ccc[nH]2)cc1	5
O=C(NCCCCc1ccccc1)c1ccc[nH]1	23
O=C(NCCc1ccc2ccccc2c1)c1cc(Br)c(Br)[nH]1	53
O=C(NCC(c1ccccc1)c1ccccc1)c1ccc[nH]1	52
O=C(NCCCn1cccn1)c1ccc[nH]1	7
O=C(NCCCn1cccn1)c1cc(Br)c(Br)[nH]1	12
Cc1nccn1CCCNC(=O)c1ccc[nH]1	8
Cc1nccn1CCCNC(=O)c1cc(Br)c(Br)[nH]1	36
O=C(NCCc1c[nH]cn1)c1ccc[nH]1	1

System: SW480
Assay: Cytotoxicity against human SW480 cells assessed as growth inhibition at 25 uM after 72 hrs by MTT assay relative to control
Type: functional
Conditions: SW480, 72 h, read-out: GI
Method in brief: as §1

SMILES	inhibition of growth at 25 µM [%]
COc1ccc(CNC(=O)c2ccc[nH]2)cc1	10
O=C(NCCCCc1ccccc1)c1ccc[nH]1	< 0
O=C(NCCc1ccc2ccccc2c1)c1cc(Br)c(Br)[nH]1	< 0
O=C(NCC(c1ccccc1)c1ccccc1)c1ccc[nH]1	< 0
O=C(NCCCn1cccn1)c1ccc[nH]1	9
O=C(NCCCn1cccn1)c1cc(Br)c(Br)[nH]1	< 0
Cc1nccn1CCCNC(=O)c1ccc[nH]1	7
Cc1nccn1CCCNC(=O)c1cc(Br)c(Br)[nH]1	26
O=C(NCCc1c[nH]cn1)c1ccc[nH]1	1

System: HT-29
Assay: Cytotoxicity against human HT-29 cells assessed as growth inhibition at 25 uM after 72 hrs by MTT assay relative to control
Type: functional
Conditions: HT-29, 72 h, read-out: GI
Method in brief: as §1

SMILES	inhibition of growth at 25 µM [%]
COc1ccc(CNC(=O)c2ccc[nH]2)cc1	3
O=C(NCCCCc1ccccc1)c1ccc[nH]1	16
O=C(NCCc1ccc2ccccc2c1)c1cc(Br)c(Br)[nH]1	28
O=C(NCC(c1ccccc1)c1ccccc1)c1ccc[nH]1	29
O=C(NCCCn1cccn1)c1ccc[nH]1	4
O=C(NCCCn1cccn1)c1cc(Br)c(Br)[nH]1	4
Cc1nccn1CCCNC(=O)c1ccc[nH]1	5
Cc1nccn1CCCNC(=O)c1cc(Br)c(Br)[nH]1	10
O=C(NCCc1c[nH]cn1)c1ccc[nH]1	11
